CDK5 p35 inh: CDK5/p35 (human) kinase inhibition; Q00535+Q15078; Recombinant CDK5/p35, ADP-Glo luminescence, 60 min; inhibition, % at 10 µM; 0.01% of 330,000 active;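 active = highest replicate inhibition of at least 50% and at least 75% of replicates reaching 50%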
dFosB act-1: mouse delta FosB homodimer activation; P13346; purified delta FosB, TAMRA-CDK5 oligo fluorescence polarization; percent of positive-control signal above neutral wells; activation, % at 25 µM; 0.99% of 340,000 active;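 active = mean activation above about 17%, with every replicate also reaching it, limit read from the data, passing the limit was not always enough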
Dyrk1A ADPGlo: blocks rat Dyrk1A kinase activity; Q63470; ADP-Glo luminescence, NFATc1 peptide; inhibition, % at 12.5 µM; 0.43% of 310,000 active
SR-BI HDL uptake: blocks mouse SR-BI lipid uptake from DiI-HDL; Q61009; inhibition, % at 12.5 µM; 0.96% of 320,000 active; ldlA[mSR-BI] CHO cells, DiI-HDL uptake fluorescence, 3 h;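 active = mean replicate inhibition of at least 70% and a set share of replicates each scoring 70 or more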
Target sequence (Q61009 whole entry, looked up): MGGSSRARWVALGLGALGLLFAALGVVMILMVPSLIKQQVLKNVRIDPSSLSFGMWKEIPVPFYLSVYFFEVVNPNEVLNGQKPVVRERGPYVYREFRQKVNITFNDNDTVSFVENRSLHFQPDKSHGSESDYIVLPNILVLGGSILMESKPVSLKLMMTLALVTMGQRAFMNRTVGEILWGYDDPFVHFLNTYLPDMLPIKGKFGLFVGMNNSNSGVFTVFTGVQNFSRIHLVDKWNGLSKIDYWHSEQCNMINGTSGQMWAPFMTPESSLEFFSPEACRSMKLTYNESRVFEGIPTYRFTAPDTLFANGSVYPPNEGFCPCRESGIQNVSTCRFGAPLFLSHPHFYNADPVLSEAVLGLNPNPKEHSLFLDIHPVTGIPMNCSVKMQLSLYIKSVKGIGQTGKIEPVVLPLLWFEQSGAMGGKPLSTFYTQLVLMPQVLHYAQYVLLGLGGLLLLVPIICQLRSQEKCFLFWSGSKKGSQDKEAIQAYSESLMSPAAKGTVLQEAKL
NSD2 inh: inhibitors of human histone methyltransferase NSD2; O96028; 0.54% of 310,000 active; NSD2 peptide methylation, AlphaScreen, 120 min; inhibition, % at 12.5 µM
SR-BI DiI-HDL act: activators of SR-BI mediated HDL lipid uptake | activation, % at 12.5 µM | CHO ldlA[mSR-BI] cells, DiI-HDL uptake fluorescence, 3 h; 100 = double the neutral-control signal | AID 504775 | 0.096% of 320,000 active;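 active = mean replicate activation of at least 60% and every replicate at or above 60%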
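system = CHO ldlA[mSR-BI] cells, LDL receptor-null, SR-BI overexpressing | medium = Ham's F12 with 0.5% BSA, HEPES 25 mM, pH 7.4 | probe or stimulus = DiI-HDL 10 µg/mL | compound dosing = single-point compound dose | incubation = compound exposure 3 h, 37 °C | technique = DiI fluorescence, bottom read | read-out = cell-associated DiI fluorescence as measure of HDL uptake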
dFosB act-2: enhances mouse delta FosB homodimer binding to DNA; shares compounds with dFosB act-1; purified delta FosB, TAMRA-CDK5 oligo fluorescence polarization; normalised: neutral wells 0, positive control 100; activation, % at 24.9 µM; 2,400 tested, under 10 active; AID 588690;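 active = highest replicate activation at or above 34% and every replicate reaching that threshold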;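 note: higher polarization means more probe DNA bound by delta FosB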
Of the large screens only hits and unclear results are named; the others gave an inactive call (follow-up assays come after a bar, where shown). Sampled rows, rich in hits. Any-hit rate of the full collection: about 2.5%. Cut-off read from the data, not from the text of the source, unless noted: active = inhibition above about 50%; inactive = the rest.

COc1cccc2sc(N(CCCN(C)C)C(=O)c3ccc(S(=O)(=O)N4CCc5ccccc5C4)cc3)nc12	dFosB act-1 30.1 (no result: SR-BI DiI-HDL act) | dFosB act-2 inactive
Cc1ccc(S(=O)(=O)N2CCOCC2)cc1C(=O)OC1CCOC1=O (stereo unspecified)	none
COc1ccc(-c2ccnc3nc(-n4cccc4)nn23)cc1	none
O=C(NCCC1CCCCN1S(=O)(=O)c1ccccc1)C(=O)Nc1ccc(F)cc1F (stereo unspecified)	none
COc1ccc(CNC(=O)Cc2csc(Nc3nc(=S)[nH]c4ccccc34)n2)cc1	dFosB act-1 35.4 | dFosB act-2 inactive
COc1ccc(-c2noc(CSc3nc(N)c(-c4ccccc4)c(=O)[nH]3)n2)cc1	dFosB act-1 61.6 | dFosB act-2 inactive
NC(=O)c1nsc(C(=O)N(c2ccccc2)C(C(=O)NCc2ccc(F)cc2)c2ccc(O)cc2)c1N (stereo unspecified)	dFosB act-1 44.1 (no result: SR-BI HDL uptake, SR-BI DiI-HDL act) | dFosB act-2 inactive
CC(C)(C)OC(=O)NCc1ccc(NC(=O)c2nc[nH]c2C(=O)NCCNC(=O)c2[nH]cnc2C(=O)Nc2ccc(CNC(=O)OC(C)(C)C)cc2)cc1	dFosB act-1 40.4 (no result: NSD2 inh) | dFosB act-2 inactive
COc1cccc(-c2cc(C(=O)N3CCN(S(=O)(=O)c4ccc(Br)cc4)CC3)[nH]n2)c1	dFosB act-1 75 | dFosB act-2 inactive
COc1ccc(-n2nc(C(=O)NCC(=O)Nc3cccc(Cl)c3)c3ccccc3c2=O)cc1OC	dFosB act-1 100 (no result: SR-BI HDL uptake, SR-BI DiI-HDL act) | dFosB act-2 inactive
CC(C)(C)N1[C@@H](CC(=O)O)c2cc(C(F)(F)F)ccc2S1(=O)=O	none (no result: NSD2 inh)
O=C1Cc2c([nH]c3ccc([N+](=O)[O-])cc23)-c2ccccc2N1	dFosB act-1 30.6 (no result: Dyrk1A ADPGlo, NSD2 inh) | dFosB act-2 inactive
Cc1[nH]n(-c2ccccc2)c(=O)c1C(=O)c1ccc([N+](=O)[O-])cc1	none
COc1cc(-c2cc(C(=O)Nc3cc(S(=O)(=O)N4CCOCC4)ccc3O)c3ccccc3n2)cc(OC)c1OC	none
O=C(Nc1nc2ccccc2s1)c1cccs1	none (no result: CDK5 p35 inh, dFosB act-1, Dyrk1A ADPGlo, SR-BI HDL uptake, SR-BI DiI-HDL act)
Cc1ccc2nc(-c3cccc(Br)c3)cc(C(=O)NC3=NCCS3)c2c1	dFosB act-1 44 (no result: Dyrk1A ADPGlo) | dFosB act-2 inactive
COc1ccc(N2CCN(C(=O)[C@H](C)NC(=O)c3ccccc3Cl)CC2)cc1	none (no result: SR-BI HDL uptake, SR-BI DiI-HDL act)
COc1ccc(/C=N/Nc2nc(Nc3ccccc3)nc(N3CCCC3)n2)cc1[N+](=O)[O-]	dFosB act-1 62, SR-BI HDL uptake inconclusive | dFosB act-2 inconclusive
Cc1ccc(COc2ccc(/C=N/NC(=O)c3nnn(-c4nonc4N)c3COc3ccc(F)cc3)cc2)cc1	dFosB act-1 48.5, SR-BI HDL uptake 71.0 | dFosB act-2 inactive
CCOC(=O)c1c(NC(=O)C2c3ccccc3Oc3ccccc32)sc(C(N)=O)c1C	dFosB act-1 31.8 | dFosB act-2 inactive
Cc1cc(CSCc2ccc(Cl)cc2)no1	none
Cc1cccc(Nc2nc(N)c([N+](=O)[O-])c(NCc3ccco3)n2)c1	dFosB act-1 53.0 | dFosB act-2 inactive
Clc1cccc(-c2ccnc3nc(-n4cccc4)nn23)c1	dFosB act-1 37 | dFosB act-2 inactive
Cc1ccc(NC(=O)Cn2c(=O)c3cccn3c3ccccc32)c(C)c1	dFosB act-1 46 | dFosB act-2 inactive
COc1ccc(N(CC(=O)NC2CCCCCC2)S(=O)(=O)c2ccc(C)cc2)cc1OC	dFosB act-1 27 | dFosB act-2 inactive
C=CCNc1nc(Cl)nc(Nc2ccc([N+](=O)[O-])cc2)n1	none
O=C(N/N=C/c1ccc(OC(=O)c2ccc(Br)cc2)cc1)c1ccncc1	dFosB act-1 90 (no result: SR-BI HDL uptake, SR-BI DiI-HDL act) | dFosB act-2 inactive
CCOc1cc2[nH]c(=O)n(Cc3ccc(C(=O)NCCCN4CCC(C)CC4)cc3)c(=O)c2cc1OCC	dFosB act-1 25.9 (no result: Dyrk1A ADPGlo, NSD2 inh) | dFosB act-2 inactive
Cc1cc(C)cc(N(CC(=O)NCc2ccc(F)cc2)C(=O)CCC(=O)Nc2ccccn2)c1	none (no result: SR-BI HDL uptake, SR-BI DiI-HDL act)
Cc1cc(C)c2nc(NNC(=O)c3cc(-c4cccs4)nc4ccccc34)sc2c1	none (no result: NSD2 inh)
Cc1ccc(C)c(N2CCN(C(=O)Cn3c(=O)oc4cc(S(=O)(=O)N5CCCC5)ccc43)CC2)c1	dFosB act-1 35 (no result: NSD2 inh) | dFosB act-2 inactive
COc1cccc(NC(=S)N2CCc3cc(OC)c(OC)cc3C2COc2ccc3c(C)cc(=O)oc3c2)c1 (stereo unspecified)	dFosB act-1 65 | dFosB act-2 inactive
CCC1CCCCN1CCCNC(=O)c1ccc(/C=C2/Sc3ccccc3NC2=O)cc1 (stereo unspecified)	dFosB act-1 38 | dFosB act-2 inactive
COc1ccc(-c2nc(-c3cccc(C)c3)no2)cc1OC	none
COC(=O)c1c(NC(=O)c2ccccc2)sc2c1CC(C)(C)NC2(C)C	none (no result: NSD2 inh)
O=C(NCCOc1ccccc1)C1=CC=CN2CCS(=O)(=O)N=C12	none
COc1ccc(/C=C2\SC(=O)N(CC(=O)Nc3ccc(O)cc3)C2=O)cc1OC	dFosB act-1 24.5 | dFosB act-2 inactive
COc1cc(NC(=O)CSc2nc(C3CC3)nc3ccccc23)cc(OC)c1	dFosB act-1 87.7 (no result: SR-BI HDL uptake, SR-BI DiI-HDL act) | dFosB act-2 inactive
COc1cccc(NC(=S)NC(=O)/C=C/c2ccc(F)cc2)c1	dFosB act-1 34 | dFosB act-2 inactive
CC(OC(=O)c1ccc(Cl)nc1)C(=O)NC1(C#N)CCCCC1 (stereo unspecified)	none
COC(=O)CC1=NN(c2ccccc2)C(=O)/C1=C\c1ccc(OC)cc1	none
COc1cccc(N2C(=O)CC(NNC(=O)c3cccs3)C2=O)c1 (stereo unspecified)	none
O=C(CN1C(=O)S/C(=C\c2ccc(Cl)cc2)C1=O)NNC(=O)c1ccccc1O	dFosB act-1 26.0 | dFosB act-2 inactive
COc1ccc(C(=O)Nc2nnc(S(=O)(=O)Cc3ccccc3)s2)cc1	dFosB act-1 23 (no result: NSD2 inh) | dFosB act-2 inactive
CC1(Cc2ccc(C(F)(F)F)nc2)C(=O)Nc2cc(-c3ccccc3Cl)ccc21 (stereo unspecified)	none (no result: CDK5 p35 inh, dFosB act-1, Dyrk1A ADPGlo, SR-BI HDL uptake, SR-BI DiI-HDL act)
O=C(COC(=O)c1cc(=O)[nH]c2ccccc12)Nc1nc(-c2ccccc2)cs1	dFosB act-1 55 (no result: SR-BI HDL uptake, SR-BI DiI-HDL act) | dFosB act-2 inactive
O=C(Nc1ccc2nsnc2c1)N1CCCCC1	none
Cc1onc(-c2ccccc2)c1C(=O)Nc1ccc(S(=O)(=O)N2CCCCC2)cc1	none (no result: NSD2 inh)
COc1ccc(/C=N/NC(=O)c2ccco2)cc1COc1ccc(F)cc1	dFosB act-1 74.5 | dFosB act-2 inactive
N#Cc1ccc(-c2cccnc2)nc1SCc1ccc(Cl)cc1Cl	dFosB act-1 108 | dFosB act-2 inactive
Cc1ccccc1/C=N/Nc1ccnc2cc(Cl)ccc12	dFosB act-1 38.4 | dFosB act-2 inactive
O=c1[nH]cnc2cc(-c3ccc(Br)cc3)sc12	dFosB act-1 45 | dFosB act-2 inactive
CSC1=NSC2=NC(=O)/C(=C\c3cccs3)C(=N)N12	none

High-throughput results deposited in PubChem BioAssay by Broad Institute.
